This is an account of results in ChEMBL document CHEMBL1157184, “Hymenoic acid, a novel specific inhibitor of human DNA polymerase lambda from a fungus of Hymenochaetaceae sp” (Bioorg Med Chem, 2008).

Compound in data set [1]: C/C(=C\CC[C@H](C)C(=O)O)[C@H]1CC[C@H](C(=O)O)CC1
Nature of the data set: Inhibition of human DNA polymerase lambda at 40 uM using nucleotide as substrate. Put shortly: (§1)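 Kinetics on full-length human pol λ at 0, 20, 40 and 60 μM compound, varying either the template-primer poly(dA)/oligo(dT)12-18 or the nucleotide substrate dTTP. Km and Vmax (pmol/h) came from Lineweaver-Burk plots and Ki from Dixon plots.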

Compound in data set [2]: C/C(=C\CC[C@H](C)C(=O)O)[C@H]1CC[C@H](C(=O)O)CC1
Nature of the data set: Inhibition of human DNA polymerase lambda at 20 uM using template primer as substrate. The essentials: as §1

Compound in data set [3]: C/C(=C\CC[C@H](C)C(=O)O)[C@H]1CC[C@H](C(=O)O)CC1
Nature of the data set: Inhibition of human DNA polymerase lambda at 20 uM using nucleotide as substrate. The essentials:
as §1

Compound in data set [4]: C/C(=C\CC[C@H](C)C(=O)O)[C@H]1CC[C@H](C(=O)O)CC1
Nature of the data set: Inhibition of human DNA polymerase lambda at 60 uM using template primer as as substrate. Put shortly: as §1

Compound in data set [5]: C/C(=C\CC[C@H](C)C(=O)O)[C@H]1CC[C@H](C(=O)O)CC1
Nature of the data set: Inhibition of human DNA polymerase lambda at 60 uM using nucleotide as substrate. The essentials:
as §1

Compound in data set [6]: C/C(=C\CC[C@H](C)C(=O)O)[C@H]1CC[C@H](C(=O)O)CC1
Nature of the data set: Inhibition of human DNA polymerase lambda at 40 uM using template primer as as substrate. The essentials: as §1

B1: DNA polymerase lambda (Homo sapiens), Q9UGP5 (protein)
chain: MDPRGILKAFPKRQKIHADASSKVLAKIPRREEGEEAEEWLSSLRAHVVRTGIGRARAELFEKQIVQHGGQLCPAQGPGVTHIVVDEGMDYERALRLLRLPQLPPGAQLVKSAWLSLCLQERRLVDVAGFSIFIPSRYLDHPQPSKAEQDASIPPGTHEALLQTALSPPPPPTRPVSPPQKAKEAPNTQAQPISDDEASDGEETQVSAADLEALISGHYPTSLEGDCEPSPAPAVLDKWVCAQPSSQKATNHNLHITEKLEVLAKAYSVQGDKWRALGYAKAINALKSFHKPVTSYQEACSIPGIGKRMAEKIIEILESGHLRKLDHISESVPVLELFSNIWGAGTKTAQMWYQQGFRSLEDIRSQASLTTQQAIGLKHYSDFLERMPREEATEIEQTVQKAAQAFNSGLLCVACGSYRRGKATCGDVDVLITHPDGRSHRGIFSRLLDSLRQEGFLTDDLVSQEENGQQQKYLGVCRLPGPGRRHRRLDIIVVPYSEFACALLYFTGSAHFNRSMRALAKTKGMSLSEHALSTAVVRNTHGCKVGPGRVLPTPTEKDVFRLLGLPYREPAERDW
Turning to B1, the Vmax in data set [1] worked out at 32.3 pmol/h; in data set [2], 62.5 pmol/h; in data set [3] it was 40 pmol/h; in data set [4], 40.8 pmol/h; in data set [5], 27 pmol/h; in data set [6], 48.8 pmol/h.
